Among the data in ChEMBL document CHEMBL1145082 (J Med Chem, 2003) are IC50 and inhibition values, retold here.

Test [1] addresses Protein kinase C gamma type (Homo sapiens, UniProt P05129). Description: Inhibition of Protein kinase C gamma (PKC-gamma). A digest of the protocol: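 Recombinant human PKCα, PKCγ or PKCβII (5–10 mU) phosphorylating histone H1 (0.1 mg/mL) with 33P-ATP, total ATP 10 µM. Buffer 50 mM Hepes pH 7.4 with Triton X-100, CaCl2, Mg acetate, phosphatidylserine and diacylglycerol. Run 40 min at room temperature, stopped with phosphoric acid, then P30 filter counting. IC50 from 6–10 concentrations; ≥3 experiments in duplicate; ± SEM.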

In test [2] the target is Glycogen synthase kinase-3 beta (Homo sapiens) (UniProt P49841). Description: Inhibition of Glycogen synthase kinase-3beta (GSK3-beta) at 1 uM. To be noted: Oryctolagus cuniculus.
Chain of Glycogen synthase kinase-3 beta (Homo sapiens) (P49841 whole entry, looked up): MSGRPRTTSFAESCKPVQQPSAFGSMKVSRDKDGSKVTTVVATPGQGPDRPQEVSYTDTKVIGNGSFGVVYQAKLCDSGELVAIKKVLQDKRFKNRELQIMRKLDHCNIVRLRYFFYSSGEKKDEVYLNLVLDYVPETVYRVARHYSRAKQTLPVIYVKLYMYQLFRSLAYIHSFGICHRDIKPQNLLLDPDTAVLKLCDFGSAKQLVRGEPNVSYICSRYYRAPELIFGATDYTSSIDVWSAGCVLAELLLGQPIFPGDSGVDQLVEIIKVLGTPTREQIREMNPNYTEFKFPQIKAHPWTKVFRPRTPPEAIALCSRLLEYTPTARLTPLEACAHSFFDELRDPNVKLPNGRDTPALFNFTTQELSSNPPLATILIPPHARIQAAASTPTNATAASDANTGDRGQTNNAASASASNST
Test [3] in a line: Inhibitory activity against Protein kinase A was determined.
The target of test [4] is Protein kinase C alpha type (Homo sapiens, UniProt P17252). The test is described as follows: Inhibition of Protein kinase C alpha. A digest of the protocol:
(§1)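 Recombinant human PKCα, PKCγ or PKCβII (5–10 mU) phosphorylating histone H1 (0.1 mg/mL) with 33P-ATP, total ATP 10 µM. Buffer 50 mM Hepes pH 7.4 with Triton X-100, CaCl2, Mg acetate, phosphatidylserine and diacylglycerol. Run 40 min at room temperature, stopped with phosphoric acid, then P30 filter counting.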

In test [5] the target is Protein kinase C theta type (Homo sapiens, UniProt Q04759). Description: Inhibition of Protein kinase C theta. In a few lines:
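Recombinant human PKCθ (5–10 mU) with histone H1 (0.1 mg/mL) and 33P-ATP, total ATP 10 µM, in 8 mM MOPS pH 7.0, 0.2 mM EDTA, 10 mM Mg acetate. Run 40 min at room temperature, stopped with phosphoric acid, then P30 filter counting. IC50 from 6–10 concentrations; ≥3 experiments in duplicate; ± SEM.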

The target of test [6] is Cyclin-dependent kinase 2 (Homo sapiens, UniProt P24941). Description: Inhibition of Cyclin-dependent kinase 2 (CDK2). A digest of the protocol: (§2)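 Reaction started with 30–150 ng kinase, run 1 h at 30 °C. Peptides captured on streptavidin plates and counted. IC50 from 6–10 concentrations; ≥3 experiments in duplicate; ± SEM.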
Test [7] is described as follows: Inhibition of Vascular endothelial growth factor receptor 2. Details: species or system Homo sapiens. A digest of the protocol:
as §2

Test [8] addresses Protein kinase C beta type (Homo sapiens, UniProt P05771). Description: Inhibition of Protein kinase C beta 2. In a few lines: as §1
Test [9] addresses Cyclin-dependent kinase 1 (Homo sapiens, UniProt P06493). The test is described as follows: Inhibition of Cyclin-dependent kinase 1. A digest of the protocol: as §2
A short description of test [10]: Inhibition of Casein Kinase I. Also on record: species or system Rattus norvegicus. A digest of the protocol: as §2
Another test concerns the target CaM kinase II (Homo sapiens, UniProt Q13557+Q13555+Q13554+Q9UQM7). Description: Inhibition of Calcium/calmodulin-dependent protein kinase II. Format: protein assay, Rattus norvegicus.

Molecules are shown by their SMILES.

Chain of Protein kinase C beta type (P05771 whole entry): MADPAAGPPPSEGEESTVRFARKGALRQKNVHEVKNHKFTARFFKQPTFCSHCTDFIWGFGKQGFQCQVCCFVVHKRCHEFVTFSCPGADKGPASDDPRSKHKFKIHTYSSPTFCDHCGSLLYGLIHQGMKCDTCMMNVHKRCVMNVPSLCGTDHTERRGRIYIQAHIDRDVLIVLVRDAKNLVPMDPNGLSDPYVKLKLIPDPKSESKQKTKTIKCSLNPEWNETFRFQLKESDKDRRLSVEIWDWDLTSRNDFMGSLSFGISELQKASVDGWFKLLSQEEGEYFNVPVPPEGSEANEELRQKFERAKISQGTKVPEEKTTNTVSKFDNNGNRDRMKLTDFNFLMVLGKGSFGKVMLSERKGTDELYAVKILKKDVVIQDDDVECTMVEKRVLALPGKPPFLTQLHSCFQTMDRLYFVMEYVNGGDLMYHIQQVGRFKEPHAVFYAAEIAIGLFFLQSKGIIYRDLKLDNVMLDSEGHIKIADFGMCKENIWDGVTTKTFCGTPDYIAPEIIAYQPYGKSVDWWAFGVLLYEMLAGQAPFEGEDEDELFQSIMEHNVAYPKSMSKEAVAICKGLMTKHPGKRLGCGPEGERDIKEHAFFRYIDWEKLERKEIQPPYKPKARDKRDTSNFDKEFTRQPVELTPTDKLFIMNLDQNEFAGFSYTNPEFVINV
Chain of Protein kinase C theta type (Q04759 whole entry): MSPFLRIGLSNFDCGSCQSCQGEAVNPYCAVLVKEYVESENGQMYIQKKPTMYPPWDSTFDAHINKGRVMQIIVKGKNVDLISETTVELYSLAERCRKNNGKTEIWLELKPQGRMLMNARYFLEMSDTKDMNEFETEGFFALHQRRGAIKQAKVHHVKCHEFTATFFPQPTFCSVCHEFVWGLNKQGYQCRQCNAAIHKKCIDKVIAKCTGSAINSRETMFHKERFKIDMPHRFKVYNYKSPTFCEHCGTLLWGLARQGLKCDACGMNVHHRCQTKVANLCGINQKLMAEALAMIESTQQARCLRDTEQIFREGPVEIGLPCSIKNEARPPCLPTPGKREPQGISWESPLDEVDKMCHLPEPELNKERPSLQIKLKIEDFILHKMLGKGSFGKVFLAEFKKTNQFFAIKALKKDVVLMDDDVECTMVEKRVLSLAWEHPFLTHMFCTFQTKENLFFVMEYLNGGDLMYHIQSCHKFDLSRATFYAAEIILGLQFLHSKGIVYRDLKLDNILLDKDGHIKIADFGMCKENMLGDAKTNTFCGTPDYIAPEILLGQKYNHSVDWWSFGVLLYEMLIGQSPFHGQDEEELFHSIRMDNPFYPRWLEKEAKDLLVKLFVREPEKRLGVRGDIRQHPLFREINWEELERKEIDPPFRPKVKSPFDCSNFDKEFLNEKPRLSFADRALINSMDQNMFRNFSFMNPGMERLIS
Chain of Cyclin-dependent kinase 1 (P06493 whole entry): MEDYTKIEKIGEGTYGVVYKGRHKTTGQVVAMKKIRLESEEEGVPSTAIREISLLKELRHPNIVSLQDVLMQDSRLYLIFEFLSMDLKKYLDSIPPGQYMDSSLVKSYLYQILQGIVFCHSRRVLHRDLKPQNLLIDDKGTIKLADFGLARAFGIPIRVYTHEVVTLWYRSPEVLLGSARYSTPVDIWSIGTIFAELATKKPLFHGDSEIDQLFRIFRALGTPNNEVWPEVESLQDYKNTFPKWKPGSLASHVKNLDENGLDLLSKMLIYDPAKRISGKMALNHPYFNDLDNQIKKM

In [1], `O=C1NC(=O)C2=C1c1cn(c3ncccc13)CCOCCOCCOCCOCCOCCn1cc2c2cccnc21` returned an IC50 of more than 10 µM.

`O=C1NC(=O)C2=C1c1cn(c3ncccc13)CCOCCOCCn1cc2c2cccnc21`: the IC50 in test [1] is more than 10 µM.

In [1], `O=C1NC(=O)C2=C1c1cn(c3ccccc13)CCOCCOCCn1cc2c2cccnc21` had an IC50 of 2.67 µM.

In test [1], `O=C1NC(=O)C2=C1c1cn(c3ccccc13)CCOCCOCCOCCOCCn1cc2c2ccccc21` had an IC50 of 3.3 µM.

`CN1C(=O)C2=C(C1=O)c1cn(c3ncccc13)CCOCCOCCn1cc2c2ccccc21` returned an inhibition in test [2] of 51%.

Molecule `CN1C(=O)C2=C(C1=O)c1cn(c3ccccc13)CCOCCOCCOCCn1cc2c2ccccc21` showed an inhibition in test [2] of 54%.

The molecule `O=C1NC(=O)C2=C1c1cn(c3ccccc13)CCOCCOCCn1cc2c2ccccc21` yielded an IC50 in test [1] of 2.73 µM.

Take `O=C1NC(=O)C2=C1c1cn(c3ccccc13)CCOCCOCCOCCn1cc2c2ccccc21` [INDOLYLYLMALEIMIDE 2]: the IC50 in [3] was more than 10 µM; in test [4], 0.086 µM; in test [5] it was 0.065 µM; in test [6], 0.992 µM; in test [7], 1.45 µM; in [8] it was 0.006 µM. For the same molecule, the values for the IC50 in test [9], in test [10] and in test [1] were 1.25 µM, more than 10 µM and 1.2 µM, respectively.

`O=C1NC(=O)C2=C1c1cn(c3ccccc13)CCOCCOCCOCCn1cc2c2cccnc21` [INDOLYLYLMALEIMIDE 1]: the IC50 in [3] is more than 10 µM; in test [4] it was 0.673 µM; in test [5], 0.835 µM; on CaM kinase II, more than 10 µM; in [6], 2.44 µM; in [7], 3.56 µM. Further, the IC50 in [8] was 0.046 µM; in test [9] it was 4.43 µM; in [10], more than 10 µM; in test [1], 1.34 µM.

Consider `O=C1NC(=O)C2=C1c1cn(c3ccccc13)CCOCCOCCOCCOCCOCCn1cc2c2ccccc21`, for which, in [1], half-maximal inhibition (IC50) was put at 5.17 µM.

The term IC50 denotes the point on the concentration scale where inhibition reaches its midpoint. In general, inhibition refers to the percentage by which the read-out fell short of the control. Read a high inhibition as a strong effect.
